A selection: hits, their analogues and other compounds. The true share with any hit is near 2.3%.
GPR7 antag: blocks human GPR7 receptor signaling; P48145; GPR7-expressing cells, fluorescence antagonist assay; inhibition, % at 4.4 µM; 290,000 compounds, 1.1% hits; AID 1861; in the data active = inhibition above about 16%, passing the limit was not always enough;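 note: cells stimulated with the agonist NPW; 0% = agonist with vehicle and 100% = vehicle without agonist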
T cell modulator: modulates CD8 T cell binding to vesicles | 330,000 compounds, 0.068% hits | response (vesicle binding), % at 7 µM | AID 2052 | 2C CD8+ T cell-vesicle binding, flow cytometry; active compounds read low;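 active = response, share of CD8 T cells binding vesicles, and their 90th percentile fluorescence all below set limits, cut at about 80% in these data, passing the limit was not always enough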;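 note: values below 100% mean blocked vesicle binding to the CD8+ T cells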
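Benchmarks: naked versus QL9-loaded vesicles / Assay system: purified 2C TCR transgenic mouse naive CD8+ T cells / Technique: high-throughput flow cytometry with anti-B7-1 and anti-CD8 staining / Timing: Cell–vesicle co-incubation 1.5 h at 37 °C, staining 20 min on ice / Read-out: percent CD8+ FL2 mean versus row control / Probe or stimulus: QL9-loaded Drosophila micro-vesicles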
p-CIP stab down: compounds decreasing mouse p/CIP protein stability. 290,000 compounds, 0.01% hits. decrease of EGFP signal, % at 10 µM. F442A p/CIP-EGFP cells, EGFP fluorescence, 16 h;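 active = EGFP signal decrease of at least 30% at 10 µM or well 3 SD below plate mean, unless failing retest; inactive = the rest, including hits failing retest or dose response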
CHT inh: inhibitors of human choline transporter CHT; CHT-expressing cells, membrane potential dye, choline response; active compounds read low; B-score at 10 µM; 310,000 compounds, 0.86% hits; AID 488975;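 active = B-score over 3 SD under the library average, and starting fluorescence ratio not unusually high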;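 note: choline stimulus applied at its EC90 after an EC20 pre-addition; B-score computed on integrated fluorescence ratio after choline addition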
DSG3 Ab inh: human desmoglein-3 autoantibody binding inhibition | P32926 | DSG3-coupled beads, scFv-anti-DSG3-GFP binding, flow cytometry; active compounds read low | binding (percent of control), % at 10 µM | 310,000 compounds, 0.48% hits;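 active = binding more than 3 SD below its plate's average and above zero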;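 note: hits lower antibody fragment binding to DSG3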
CHT PAM: allosterically activates the human high affinity choline transporter. Q9GZV3. CHT-expressing cells, membrane potential dye, choline EC20; active compounds read high; LV-AA mutant CHT in HEK293 cells. B-score at 10 µM. 310,000 compounds, 0.49% hits;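 active = initial fluorescence not abnormally high and integrated response B-score, plate-corrected, over 3 SD above library mean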
CHT inh conf: human CHT inhibition, confirmatory screen. shares compounds with CHT inh. CHT-expressing cells, choline membrane potential dye; LV-to-AA substituted CHT, HEK293 cells. 2,400 compounds, 70% hits. CHT activity remaining % of control (active compounds read low), % at 10 µM;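 active = choline transporter activity left, mean of duplicates at 10 µM, below buffer-only control mean minus 3 SD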;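 note: depolarization triggered by choline at its EC90 following an EC20 pre-addition; 0% = hemicholinium-3 full block and 100% = buffer-only control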
HEK293 MPD ctr: CHT inhibitor counter-screen hit in parental HEK293 cells; AID 493222; membrane potential ratio readout (active if shifted either direction beyond buffer ±3SD; no single direction) at 10 µM; 2,400 compounds, 4% hits; membrane potential dye, choline response; active = decrease or increase beyond buffer ±3SD; shares compounds with CHT inh;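 note: parental cells lack the transporter so any hit is non-specific; ratio is peak minus trough fluorescence over baseline after EC90 choline challenge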
Active calls of the source: *; i = inactive; x = no result shown.

SMILES	GPR7 antag	T cell modulator	p-CIP stab down	CHT inh	DSG3 Ab inh	CHT PAM	CHT inh conf	HEK293 MPD ctr
O=C(O)C1CC(c2ccccc2)=Nc2ccccc2S1 (centres undefined)	-8	343	-7	i	91	i	x	x
O=C(NNc1cc(Cl)cc(Cl)c1)c1cccs1	-8	284	-19	-6.1*	118	i	43%*	i
CC(C)(C)NC(=O)NC(=O)CSc1cccc(C(F)(F)F)c1	-17	248	-5	i	97	i	x	x
COc1ccc(-c2nc(-c3cccs3)c(-c3cccs3)[nH]2)cc1O	-4	443	-2	-7.2*	98	i	70%*	i
O=C(COc1ccc(F)cc1)Nc1c(C(=O)N2CCC(N3CCCCC3)CC2)oc2ccccc12	-8	261	-12	-12*	x	i	29%*	i
CCCNC(=O)N(C)C[C@@H]1Oc2cc(C#CC(C)(C)O)ccc2S(=O)(=O)N([C@H](C)CO)C[C@H]1C	x	x	x	x	100	x	x	x
CCOc1cc(/C=N/NC(=O)c2ccc(CN3CCOCC3)cc2)ccc1OC	-10	556	-3	-9*	110	i	i	i
COc1cc(-c2nnc(COC(=O)c3ccc([N+](=O)[O-])o3)o2)cc(OC)c1OC	x	x	x	x	98	x	x	x
Cc1cccc(NC(=O)c2n[nH]c([N+](=O)[O-])c2Br)c1C	0	189	-4	-5*	99	i	61%*	i
Cc1ccc2c(c1)N(S(=O)(=O)c1ccc(CN3C(=O)c4cccnc4C3=O)s1)CCO2	0	130	-5	-5.2*	x	i	69%*	i
CC1CC2OC2CC1COC(=O)C1CC2OC2CC1C (centres undefined)	x	x	x	x	94	x	x	x
Cc1csc(C(C#N)C(=O)c2cc3ccccc3o2)n1 (centres undefined)	-5	463	4	-5.3*	104	i	61%*	i
Cc1ccc(S(=O)(=O)N2CCOCC2)cc1C(=O)NCCCN1CCCC1=O	x	x	x	x	100	x	x	x
Cc1ccc(NC(=S)NC2CCSc3ccccc32)cc1C (centres undefined)	-23	343	-4	i	102	i	x	x
CCCn1c(=N)n(CC(O)COc2cccc(C)c2)c2ccccc21 (centres undefined)	7	352	-17	-5.3*	x	i	i	i
CC(Oc1ccccc1Cl)C(=O)Nc1ccc(S(=O)(=O)Nc2nccs2)cc1 (centres undefined)	x	190	x	-7.7*	97	i	65%*	i
O=[N+]([O-])c1cccc(CSc2nnc3ccccn23)c1	-23	149	-3	i	100	i	67%*	i
CC(=O)n1cc(Nc2ccc([N+](=O)[O-])cc2)c2ccccc21	-4	328	20	i	100	i	x	x
CCCCNS(=O)(=O)c1ccc2nc(SCC(=O)c3ccccc3OC)[nH]c2c1	-4	246	-2	-9.7*	106	i	50%*	i
Cc1cccc2sc(N(CCCN(C)C)C(=O)c3ccc(Cl)s3)nc12	2	100	0	-6.8*	101	i	27%*	i
O=C(Nc1cc(S(=O)(=O)N2CCCCC2)ccc1O)c1ccccc1NS(=O)(=O)c1ccc(F)c(F)c1	-11	128	-2	-9.4*	100	i	28%*	i
Cc1cc(C)c(-c2cc(C(=O)Nc3c(C)n(C)n(-c4ccccc4)c3=O)[nH]n2)c(O)c1	-13	997	-8	i	x	i	x	x
COCCN1Cc2cccc(C(=O)Nc3ccc(-c4nc5ccccc5[nH]4)cc3)c2C1=O	-4	292	-3	-8.3*	114	i	i	i
CN(CC(=O)Nc1cccc(F)c1)C(=O)c1cccc(S(=O)(=O)N2CCN(c3ccc(F)cc3)CC2)c1	x	x	x	x	99	x	x	x
O=c1c(=O)n(CCO)n(CCO)c(=O)n1CCO	x	x	x	x	96	x	x	x
